{
  "source": "ChEMBL document CHEMBL1159032",
  "about": "“Renal excretion of stevioside in rats” (J Nat Prod, 1992)",
  "key": {"[1]": {"assay": "Clearance in Wistar rat at 16 mg/kg/hr, iv", "assay_type": "ADME, organism-based", "parameters": "route intravenous", "conditions": "in vivo", "in_short": "(§1)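 Male Wistar rats (~345 g, fed, water ad lib) under ip sodium pentobarbital (30 mg/kg) on a heated table, tracheostomized. Stevioside (3% in isotonic Ringer's) was given as a priming dose plus sustained iv infusion via jugular vein. There were two 30-min periods, control then stevioside, with 10 rats per dose group. Carotid blood and timed bladder urine were collected.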"}, "[2]": {"system": "Rattus norvegicus", "assay": "Effect on renal excretion in Wistar rat assessed as glucose clearance at 4 mg/kg/hr, iv (RVb=0 ml/min/kg)", "assay_type": "functional, Kidney", "in_short": "as §1"}, "[3]": {"system": "Rattus norvegicus", "assay": "Effect on renal excretion in Wistar rat assessed as glucose clearance at 8 mg/kg/hr, iv (RVb=0 ml/min/kg)", "assay_type": "functional, Kidney", "in_short": "as §1"}, "[4]": {"system": "Rattus norvegicus", "assay": "Effect on renal excretion in Wistar rat assessed as glucose clearance at 12 mg/kg/hr, iv (RVb=0 ml/min/kg)", "assay_type": "functional, Kidney", "in_short": "as §1"}, "[5]": {"system": "Rattus norvegicus", "assay": "Effect on renal excretion in Wistar rat assessed as glucose clearance at 16 mg/kg/hr, iv (RVb=0 ml/min/kg)", "assay_type": "functional, Kidney", "in_short": "as §1"}, "[6]": {"system": "Rattus norvegicus", "assay": "Effect on renal excretion in Wistar rat assessed as fractional sodium excretion at 4 mg/kg/hr, iv (RVb=0.61 %)", "assay_type": "functional, Kidney"}, "[7]": {"system": "Rattus norvegicus", "assay": "Effect on renal excretion in Wistar rat assessed as fractional sodium excretion at 8 mg/kg/hr, iv (RVb=0.58 %)", "assay_type": "functional, Kidney"}, "[8]": {"system": "Rattus norvegicus", "assay": "Effect on renal excretion in Wistar rat assessed as fractional sodium excretion at 12 mg/kg/hr, iv (RVb=0.70 %)", "assay_type": "functional, Kidney"}, "[9]": {"system": "Rattus norvegicus", "assay": "Effect on renal excretion in Wistar rat assessed as fractional sodium excretion at 16 mg/kg/hr, iv (RVb=0.60 %)", "assay_type": "functional, Kidney"}, "[10]": {"system": "Rattus norvegicus", "assay": "Effect on renal excretion in Wistar rat assessed as glomerular filtration rate at 4 mg/kg/hr, iv (RVb=1.41 %)", "assay_type": "functional, Kidney", "in_short": "(§2)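 Anaesthetized (pentobarbital 30 mg/kg ip) male Wistar rats (~345 g), 10 per group, were studied over a 30-min control period then a 30-min stevioside priming-plus-iv infusion period. Ringer's containing 2% PAH and 10% inulin was infused at 0.03 ml/min. Urine flow from timed bladder collection was expressed as percent of GFR, with GFR taken as inulin clearance (anthrone assay).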"}, "[11]": {"system": "Rattus norvegicus", "assay": "Effect on renal excretion in Wistar rat assessed as glomerular filtration rate at 8 mg/kg/hr, iv (RVb=1.47 %)", "assay_type": "functional, Kidney", "in_short": "as §2"}, "[12]": {"system": "Rattus norvegicus", "assay": "Effect on renal excretion in Wistar rat assessed as glomerular filtration rate at 12 mg/kg/hr, iv (RVb=1.87 %)", "assay_type": "functional, Kidney", "in_short": "as §2"}, "[13]": {"system": "Rattus norvegicus", "assay": "Effect on renal excretion in Wistar rat assessed as glomerular filtration rate at 4 mg/kg/hr, iv (RVb=1.39 %)", "assay_type": "functional, Kidney", "conditions": "in the assay text read “16 mg/kg/hr” for “4 mg/kg/hr”", "in_short": "as §2"}, "[14]": {"system": "Rattus norvegicus", "assay": "Effect on renal excretion in Wistar rat assessed as inulin clearance at 4 mg/kg/hr, iv administered 30 mins after inulin infusion (RVb=6.66 ml/min/kg)", "assay_type": "functional, Kidney"}, "[15]": {"system": "Rattus norvegicus", "assay": "Effect on renal excretion in Wistar rat assessed as inulin clearance at 8 mg/kg/hr, iv administered 30 mins after inulin infusion (RVb=6.33 ml/min/kg)", "assay_type": "functional, Kidney"}, "[16]": {"system": "Rattus norvegicus", "assay": "Effect on renal excretion in Wistar rat assessed as inulin clearance at 12 mg/kg/hr, iv administered 30 mins after inulin infusion (RVb=5.69 ml/min/kg)", "assay_type": "functional, Kidney"}, "[17]": {"system": "Rattus norvegicus", "assay": "Effect on renal excretion in Wistar rat assessed as inulin clearance at 16 mg/kg/hr, iv administered 30 mins after inulin infusion (RVb=6.29 ml/min/kg)", "assay_type": "functional, Kidney"}, "[18]": {"system": "Rattus norvegicus", "assay": "Effect on renal excretion in Wistar rat assessed as p-aminohippuric acid clearance at 4 mg/kg/hr, iv administered 30 mins after p-aminohippuric acid infusion (RVb=12.88 ml/min/kg)", "assay_type": "functional, Kidney", "in_short": "(§3)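 Pentobarbital-anaesthetized (30 mg/kg ip) male Wistar rats (~345 g), 10 per dose group, received a priming dose then a sustained jugular infusion of Ringer's with 2% PAH and 10% inulin at 0.03 ml/min. Clearance was measured over a 30-min control period, then a 30-min iv stevioside priming-plus-infusion period. PAH in carotid plasma and timed bladder urine was measured colorimetrically.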"}, "[19]": {"system": "Rattus norvegicus", "assay": "Effect on renal excretion in Wistar rat assessed as p-aminohippuric acid clearance at 8 mg/kg/hr, iv administered 30 mins after p-aminohippuric acid infusion (RVb=15.60 ml/min/kg)", "assay_type": "functional, Kidney", "in_short": "as §3"}, "[20]": {"system": "Rattus norvegicus", "assay": "Effect on renal excretion in Wistar rat assessed as p-aminohippuric acid clearance at 12 mg/kg/hr, iv administered 30 mins after p-aminohippuric acid infusion (RVb=15.38 ml/min/kg)", "assay_type": "functional, Kidney", "in_short": "as §3"}, "[21]": {"system": "Rattus norvegicus", "assay": "Effect on renal excretion in Wistar rat assessed as p-aminohippuric acid clearance at 16 mg/kg/hr, iv administered 30 mins after p-aminohippuric acid infusion (RVb=16.70 ml/min/kg)", "assay_type": "functional, Kidney", "in_short": "as §3"}, "[22]": {"assay": "Clearance in Wistar rat at 4 mg/kg/hr, iv", "assay_type": "ADME, organism-based", "parameters": "route intravenous", "conditions": "in vivo", "in_short": "as §1"}, "[23]": {"assay": "Clearance in Wistar rat at 8 mg/kg/hr, iv", "assay_type": "ADME, organism-based", "parameters": "route intravenous", "conditions": "in vivo", "in_short": "as §1"}, "[24]": {"assay": "Clearance in Wistar rat at 12 mg/kg/hr, iv", "assay_type": "ADME, organism-based", "parameters": "route intravenous", "conditions": "in vivo", "in_short": "as §1"}},
  "data": [
    {"smiles": "C=C1C[C@@]23CC[C@H]4[C@@](C)(CCC[C@@]4(C)C(=O)O[C@@H]4O[C@H](CO)[C@@H](O)[C@H](O)[C@H]4O)[C@@H]2CC[C@]1(O[C@@H]1O[C@H](CO)[C@@H](O)[C@H](O)[C@H]1O[C@@H]1O[C@H](CO)[C@@H](O)[C@H](O)[C@H]1O)C3", "note": "[STEVIOSIDE]", "values": [
      {"measurement": "clearance", "setting": "[1]", "result": 12.5, "unit": "mL/min/kg"},
      {"measurement": "Activity", "setting": "[2]", "result": 0, "unit": "mL/min/kg"},
      {"measurement": "Activity", "setting": "[3]", "result": 1.33, "unit": "mL/min/kg"},
      {"measurement": "Activity", "setting": "[4]", "result": 1.84, "unit": "mL/min/kg"},
      {"measurement": "Activity", "setting": "[5]", "result": 2.38, "unit": "mL/min/kg"},
      {"measurement": "Activity", "setting": "[6]", "result": 0.79, "unit": "%"},
      {"measurement": "Activity", "setting": "[7]", "result": 1.12, "unit": "%"},
      {"measurement": "Activity", "setting": "[8]", "result": 1.53, "unit": "%"},
      {"measurement": "Activity", "setting": "[9]", "result": 1.55, "unit": "%"},
      {"measurement": "Activity", "setting": "[10]", "result": 1.56, "unit": "%"},
      {"measurement": "Activity", "setting": "[11]", "result": 2.19, "unit": "%"},
      {"measurement": "Activity", "setting": "[12]", "result": 2.67, "unit": "%"},
      {"measurement": "Activity", "setting": "[13]", "result": 2.36, "unit": "%"},
      {"measurement": "Activity", "setting": "[14]", "result": 6.02, "unit": "mL/min/kg"},
      {"measurement": "Activity", "setting": "[15]", "result": 6.51, "unit": "mL/min/kg"},
      {"measurement": "Activity", "setting": "[16]", "result": 5.92, "unit": "mL/min/kg"},
      {"measurement": "Activity", "setting": "[17]", "result": 6.3, "unit": "mL/min/kg"},
      {"measurement": "Activity", "setting": "[18]", "result": 12.7, "unit": "mL/min/kg"},
      {"measurement": "Activity", "setting": "[19]", "result": 19.2, "unit": "mL/min/kg"},
      {"measurement": "Activity", "setting": "[20]", "result": 28.3, "unit": "mL/min/kg"},
      {"measurement": "Activity", "setting": "[21]", "result": 33.4, "unit": "mL/min/kg"},
      {"measurement": "clearance", "setting": "[22]", "result": 7.21, "unit": "mL/min/kg"},
      {"measurement": "clearance", "setting": "[23]", "result": 9.63, "unit": "mL/min/kg"},
      {"measurement": "clearance", "setting": "[24]", "result": 10.2, "unit": "mL/min/kg"}
    ]}
  ]
}
